Assay outcomes (PubChem)
In the library only some 2.3% were active in any assay of this set; here they are far more common.
PAFAH1B2 inh = blocks human PAF acetylhydrolase 1b catalytic subunit 2. hit rate 1.2% among 340,000. recombinant PAFAH1B2, FP-rhodamine activity probe, fluorescence polarization. AID 492953. inhibition, % at 3.39 µM;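 active means inhibition above the mean of all tested compounds plus 3 SD, cut at about 24% in these data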;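 further: 0% = enzyme with DMSO and 100% = wells lacking PAFAH1B2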
Target sequence (P68402 whole entry, looked up): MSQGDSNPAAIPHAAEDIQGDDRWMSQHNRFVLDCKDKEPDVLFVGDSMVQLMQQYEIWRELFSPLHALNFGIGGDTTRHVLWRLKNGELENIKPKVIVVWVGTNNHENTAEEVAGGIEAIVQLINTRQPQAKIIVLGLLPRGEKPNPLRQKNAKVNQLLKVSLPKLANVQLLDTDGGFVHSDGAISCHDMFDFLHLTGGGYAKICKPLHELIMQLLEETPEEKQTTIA
PAFAH2 inh = inhibitors of human PAFAH2. inhibition, % at 3.39 µM. AID 492956. hit rate 0.99% among 340,000. Q99487. recombinant PAFAH2, FP-rhodamine activity probe, fluorescence polarization;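 active means inhibition above the mean over all tested compounds plus 3 SD, cut at about 30% in these data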;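 further: inhibitors block probe labeling of enzyme so polarization drops; 0% = enzyme with DMSO and 100% = wells lacking PAFAH2 protein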
PAFAH1B3 inh = inhibitors of human PAFAH1B3. recombinant PAFAH1B3, FP-rhodamine probe, fluorescence polarization. inhibition, % at 3.39 µM. hit rate 0.28% among 340,000;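 active means inhibition above the screen-wide average of all tested compounds plus 3 SD, cut at about 25% in these data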;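 further: 0% = enzyme with DMSO only and 100% = wells lacking PAFAH1B3 protein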
TDP2 inh = TDP2 (human) inhibition, absorbance primary screen | hit rate 0.34% among 370,000 | inhibition, % at 12.8 µM | recombinant TDP2, T5PNP hydrolysis, p-nitrophenol absorbance 415 nm;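 active means inhibition above the mean of all tested compounds plus 3 SD, set per campaign, cut at about 25% in these data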;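 further: 0% = DMSO with enzyme and 100% = buffer with substrate but no TDP2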
Target sequence (O95551 whole entry, looked up): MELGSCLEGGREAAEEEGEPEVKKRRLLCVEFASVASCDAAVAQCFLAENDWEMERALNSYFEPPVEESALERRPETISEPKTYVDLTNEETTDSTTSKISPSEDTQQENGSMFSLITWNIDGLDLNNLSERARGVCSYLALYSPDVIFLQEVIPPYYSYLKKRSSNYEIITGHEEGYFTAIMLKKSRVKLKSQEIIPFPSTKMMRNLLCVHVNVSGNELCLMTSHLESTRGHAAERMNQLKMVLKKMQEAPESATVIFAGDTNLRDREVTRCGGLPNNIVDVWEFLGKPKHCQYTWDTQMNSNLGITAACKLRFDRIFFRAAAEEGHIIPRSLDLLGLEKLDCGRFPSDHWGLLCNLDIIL
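Read-out basis: percent inhibition. System: recombinant human TDP2. Buffer or medium: Mg2+-containing Tris-HCl buffer, pH 7.5. Repeats: single replicate. Timing: reaction 2 h, 37 °C. Benchmarks: high control without enzyme, low control DMSO plus TDP2. Probe or stimulus: 5 mM T5PNP. Doses: 12.8 µM only. Measured by: epi absorbance of p-nitrophenol freed from T5PNP by hydrolysis.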
Apaf1 inhib = blocks human Apaf-1 apoptosome activity. AID 489030. inhibition, % at 20 µM. hit rate 0.71% among 330,000. reconstituted apoptosome caspase-3 activity, DEVD-Rh110 fluorescence; active means inhibition of at least 40% at 20 µM;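 further: plate controls were DMSO wells for no effect and DEVD-CHO caspase inhibitor wells for full effect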
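Medium: Hepes buffer, pH 7.5 / System: biochemical Apaf-1 apoptosome reconstitution / Measured by: Rh110 fluorescence, excitation 480 nm, emission 540 nm / Times: compound with Apaf-1, dATP, procaspase-3 30 min, then 50 min reaction, room temperature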
Apaf-1 inh conf2 = Apaf-1 inhibition, single-dose confirmed. shares compounds with Apaf1 inhib. reconstituted apoptosome, caspase-3 DEVD-Rh110 fluorescence. inhibition, % at 20 µM. hit rate 25% among 1,800. AID 504614;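 active means mean inhibition of at least 40% at 20 µM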;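 further: plate controls were DMSO wells for no effect and DEVD-CHO caspase inhibitor control wells for full effect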
Rh110 quench = interferes with Rh110 fluorescence, flagging false Apaf-1 inhibitors | shares compounds with Apaf1 inhib | Rh110 fluorescence interference, quenched caspase reaction | activation (fluorescence interference), % at 20 µM | 1,800 tested, under 10 active | AID 504615;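 active means signal rise of 40% or more at 20 µM, treated as a fluorescence artifact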
Fluor interf inh = shows fluorescence interference in the Apaf-1 inhibitor assay format | shares compounds with Apaf1 inhib | fluorescence interference counterscreen, Apaf-1 assay format | IC50, µM | 460 tested, under 10 active | AID 588538; call rule not given here
PAFAH1B3 conf FP = PAFAH1B3 (human) inhibition, confirmed; inhibition, % at 3.39 µM; AID 493032; hit rate 30% among 390; recombinant PAFAH1B3, FP-Rh activity-based probe, fluorescence polarization; shares compounds with PAFAH1B3 inh;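 active means average inhibition over triplicate runs above the hit cutoff set in the earlier primary screen, cut at about 25% in these data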;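 further: 0% = enzyme with DMSO and 100% = wells lacking PAFAH1B3 protein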
TDP2 confirm = confirmation of human TDP2 inhibitors | recombinant human TDP2, absorbance read-out | inhibition, % at 12.8 µM | shares compounds with TDP2 inh | hit rate 22% among 1,100; in the data active means inhibition above about 25%;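 further: 0% = vehicle with enzyme and 100% = no enzyme buffer only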
* hit, by the source's call; nt = no result given.

SMILES	PAFAH1B2 inh	PAFAH2 inh	PAFAH1B3 inh	TDP2 inh	Apaf1 inhib	Apaf-1 inh conf2	Rh110 quench	others
COC(=O)C1C(c2ccc(C)cc2)CC2CCC1N2C (stereo not drawn)	nt	nt	nt	-7	nt	nt	nt
COCCCn1c(N)c(C(=O)OCCOC)c2nc3ccccc3nc21	-3	1	11	50*	95*	16	12	TDP2 confirm=11
CC(C)OC(=O)C1C(c2ccc(I)cc2)CC2CCC1N2C (stereo not drawn)	nt	nt	nt	-7	nt	nt	nt
C=C1[C@@H](C)C2[C@H](Cc3ccccc3)NC(=O)[C@]23[C@H](OC(C)=O)/C=C/[C@@](C)(O)C(=O)[C@@H](C)C/C=C/[C@H]3[C@@H]1O (stereo partly drawn)	nt	nt	nt	-9	nt	nt	nt
c1cncc(C2Nc3cccc4cccc(c34)N2)c1	2	-1	36*	1	42*	11	1	PAFAH1B3 conf FP=12
COCCCNC(=O)c1c(N)n(Cc2ccco2)c2nc3ccccc3nc12	nt	nt	nt	1	27	nt	nt
CCOC(=O)c1c(C)n(CCOC)c2ccc(O)cc12	0	-5	-2	-9	1	nt	nt
CCCC(=O)N1c2ccc(Cl)cc2C(c2ccccc2)=NCC1C(=O)NC(C)(C)C (stereo not drawn)	nt	nt	nt	-7	nt	nt	nt
COP(=O)(OC)C(C)NC(=O)OCc1ccccc1 (stereo not drawn)	nt	nt	nt	10	nt	nt	nt
CC(C)CCNC(=O)c1c(N)n(Cc2ccc3c(c2)OCO3)c2nc3ccccc3nc12	3	2	-1	45*	90*	35	14	TDP2 confirm=-6
CCC(CO)NC(=O)C1C=C2c3cccc4[nH]cc(c34)CC2N(C)C1 (stereo not drawn)	0	1	15	11	40	nt	nt
COCCOC(=O)c1c(N)n(Cc2ccco2)c2nc3ccccc3nc12	9	-3	17	11	27	nt	nt
CCCCCn1c(NC(=O)c2ccco2)c(C(=O)OCC)c2nc3ccccc3nc21	23	3	55*	nt	92*	49*	9	Fluor interf inh=>100;PAFAH1B3 conf FP=50*
O=C(O)CCl	nt	nt	nt	-9	nt	nt	nt
Cc1cccc(C(C)c2cnc[nH]2)c1C (stereo not drawn)	nt	nt	nt	-4	nt	nt	nt
O=C(NCCN1CCC2(CC1)C(=O)NCN2c1ccccc1)c1ccc(F)cc1	nt	nt	nt	12	nt	nt	nt
C=C(C=O)CC1CC(O)[C@]2(C)OC3CC4OC5C[C@]6(C)O[C@]7(C)CCC8OC9C[C@]%10(C)OC%11C(C)=CC(=O)OC%11CC%10OC9C[C@@H](C)C8OC7CC6O[C@]5(C)C/C=C\C4OC3CC2O1 (stereo partly drawn)	nt	nt	nt	-2	nt	nt	nt
Clc1ccc(COC(Cn2ccnc2)c2ccc(Cl)cc2Cl)cc1 (stereo not drawn)	5	-7	10	-2	40	nt	nt
COc1ccc(Cc2nccc3cc(OC)c(OC)cc23)cc1OC	2	4	5	24	21	nt	nt
Cc1ccsc1/C=C1\C(=O)NC(=S)N(C)C1=O	3	1	0	4	-9	nt	nt
COCCNC(=O)c1c(N)n(CCC(C)C)c2nc3ccccc3nc12	5	4	14	9	82*	30	9
O=P(O)(Oc1ccccc1)OC(c1ccccc1)C(F)(F)F (stereo not drawn)	52*	67*	0	7	3	nt	nt
NC(N)=N/N=C/c1ccc(N(c2ccccc2)c2ccccc2)cc1	9	6	12	-12	61*	43*	3	Fluor interf inh=>100
Cc1nc2c(=O)n(C)c(=O)nc-2n(C)n1	28*	54*	66*	86*	99*	100*	-3	Fluor interf inh=>100
O=C(C1CC(c2ccc(Cl)c(Cl)c2)=NO1)N1CCC2(CC1)OCCO2 (stereo not drawn)	3	41*	2	0	-7	nt	nt
SMILES	PAFAH1B2 inh	PAFAH2 inh	PAFAH1B3 inh	TDP2 inh	Apaf1 inhib	Apaf-1 inh conf2	Rh110 quench	others
Clc1cc(Cl)cc(CN2Cc3ccccc3-n3nncc3C2)c1	nt	nt	nt	-6	nt	nt	nt
CNc1ccc2nc3ccccc3[n+](C)c2c1	99*	108*	100*	46*	89*	62*	9	Fluor interf inh=>100;TDP2 confirm=32*
COC(=O)C1CC(OC(C)=O)C(=O)[C@H]2C1(C)CC[C@H]1C(=O)OC(c3ccoc3)CC12C (stereo partly drawn)	nt	nt	nt	-6	nt	nt	nt
COc1ccc(Cn2c(N)c(C(=O)NCc3ccco3)c3nc4ccccc4nc32)cc1OC	-5	-14	7	-7	66*	25	11
COCCCNC(=O)c1c(NC(=O)c2ccco2)n(Cc2ccccc2)c2nc3ccccc3nc12	-2	-4	8	5	71*	-51	8	Fluor interf inh=>100
COC(=O)c1c(N)n(Cc2ccc(OC)cc2)c2nc3ccccc3nc12	-2	6	9	9	33	nt	nt
Cc1ccc(OCCn2cccc2/C=C2/C(=O)NC(=O)N(Cc3ccco3)C2=O)cc1	25*	15	7	20	10	nt	nt
CC(C)CCP(=O)(O)O	nt	nt	nt	6	nt	nt	nt
CC(C)CNC(=O)c1c(N)n(Cc2ccco2)c2nc3ccccc3nc12	5	-6	7	-2	45*	32	18
O=C1NC(=O)N(Cc2ccco2)C(=O)/C1=C/C=C/c1ccco1	5	33*	4	1	16	nt	nt
Cc1cc(/C=C2/C(=O)NC(=O)N(c3ccccc3)C2=O)c(C)n1-c1ccc(F)cc1	25*	29	-2	1	1	nt	nt
BrCC(Br)C1CCC(Br)C(Br)C1 (stereo not drawn)	51*	7	8	-14	10	nt	nt
Nc1c(C(=O)OCC2CCCO2)c2nc3ccccc3nc2n1Cc1cccs1 (stereo not drawn)	0	-12	-2	31*	56*	23	5	TDP2 confirm=7
COc1cc2c(cc1OC)-c1c(OC)c(OC)cc3c1[C@H](C2)N(C)CC3	11	19	34*	74*	95*	96*	7	Fluor interf inh=>100;PAFAH1B3 conf FP=9;TDP2 confirm=56*
CC(C)C[C@H]1C(=O)N2CCC[C@H]2[C@]2(O)O[C@](NC(=O)[C@@H]3C=C4c5cccc6[nH]cc(c56)C[C@H]4N(C)C3)(C(C)C)C(=O)N12	16	2	18	nt	91*	nt	nt
CN1C[C@H](CNC(=O)OCc2ccccc2)C[C@@H]2c3cccc4c3c(cn4C)C[C@H]21	0	7	3	0	27	nt	nt
c1cncc(C2CCCCN2)c1 (stereo not drawn)	0	0	4	-4	-6	nt	nt
CCCCNC(=O)c1c(N)n(CCCOC)c2nc3ccccc3nc12	8	5	13	36*	90*	50*	1	Fluor interf inh=>100;TDP2 confirm=1
O=c1cc(C2CCNCC2)[nH][nH]1	0	-7	-1	56*	58*	9	-6	TDP2 confirm=5
COC(=O)C1=C[C@H]([C@@H](C)[C@H](OC)c2ccccc2Br)[C@@H]2[C@H]1c1ccccc1N2C	nt	nt	nt	-5	nt	nt	nt
CCCCN1CCN(C(=O)COc2cc(=O)n(C)c3ccccc23)CC1	nt	nt	nt	0	nt	nt	nt
